From the RNAGym collection of RNA variant scans (doi:10.1126/science.aae0568)
Fewer inactive variants are shown than the library holds.

B1: tRNA (parent)
chain: GUUCCGUUGGCGUAAUGGUAACGCGUCUCCCUCCUAAGGAGAAGACUGCGGGUUCGAGUCCCGUACGGAACG

Variants of: B1
Test: yeast fitness relative to wild type (ratio to wild type); higher = fitter; tRNA-Arg(CCU), competitive growth, 37 C, YPD
Procedure, shortened: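 Variants of the tRNA-Arg(CCU) gene were chemically synthesised with a 3% per-site mutation rate across 69 sites and placed at the native genomic locus in Saccharomyces cerevisiae. Six parallel replicates of the pooled strains were competed in YPD at 37°C for 24 hours, and gene amplicons from the start and end populations were read by 100-nucleotide paired-end sequencing. Darwinian fitness relative to wild type was derived from changes in genotype frequencies. Genotypes required ≥ 100 starting reads, and estimates < 0.5 were set to 0.5.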

Row | Variant | yeast fitness
1 | GUUCCGUUGGCGUAAUGGUAACGCGUCUCCCUCCUAAGCAGAAGACCGCGGGUUCGAGUCCCGUACGGAACG [G39C U47C] | 0.822
2 | GUUCCGUUGGCGUAAUGGUAACGCGCCUCUCUCCUAAGGAGAAGACUGCGGGUUCGAGUACCGUACGGAACG [U26C C30U C60A] | ≤ 0.5
3 | GUUCCGUUGGCGUAAUGGUAACGCGUCUCUCUCCUAAGGAGAAGAAUGCGGGUUCGAGUCACGUACGAAACG [C30U C46A C61A G68A] | ≤ 0.5
4 | GUUCCGUUGGGGUAAUGGUAACGCGUCUCCCUCCUAAGGAGAAGACUACGGGUUCGAGUCCCGUUCGGAACG [C11G G48A A65U] | 0.525
5 | GUUCCGUUGGCGUAAUGGUAAUGUGUCUCCCUCCUAAGGAGAAGACUGCGGGUUCGAGUCCCGUACGGAACG [C22U C24U] | 0.885
6 | GUUCCGUUGGCGUAAUGGUAAGGCGUCUCCCUGCUAAGGAGAAGACUGCGAGUUCGAGUCCCGUACGGAACG [C22G C33G G51A] | ≤ 0.5
7 | GUUCCGUUGGCGUAAUGGUAACGAGUCUCCCCCCUAAGGAGAAGACUGCGGGUUAGAGUUCCGUACGGAACG [C24A U32C C55A C60U] | 0.698
8 | GAUCCGUUGGCGUAAUGGUAACGCGUUUCCCUCCUAAGGAGAAGACGGCGGGUUGGACUCCCGUACGGAACG [U2A C27U U47G C55G G58C] | ≤ 0.5
9 | GUUCCGUUGGCGUAAUGGUGACGCGUCUCACUCCUAAGGAGAAGACUGCGGGUUCGAGUCCCGUACGGAACG [A20G C30A] | 1
10 | GUUGCGUUGGCGUAAUGGUAACGCGUCUCCCUCCUAAGGUGCAGACUGCGGGUUCGAGUCCCGUAUGGAACG [C4G A40U A42C C66U] | 0.52
11 | GUUCCGUUGGCGUAAUGGUAACGUGUCUCCUUCCUAAGGAGAAGACUGCGGGUACGAGUCCCGUACGGAACG [C24U C31U U54A] | ≤ 0.5
12 | GUUCUGUUGGCGUAAUGGUAACGCGUCUCCCUCCUAAGGAGAAGACUGCGGGUUCGACCCCCGUACGGAACG [C5U G58C U59C] | 0.675
13 | GUUCCCUUGGGGUAAUGGUAAUGCGUCUCCCUCCUAAGGAGAAGACUGCGGGUUCGAGUCCCGUACGGCACG [G6C C11G C22U A69C] | ≤ 0.5
14 | GUUCCAUUGGCGUAAUGGUAACGCGUCUCCCUCCUAAGGAGAAGUCUGCGGGUUCGAGUCCCGUACGGAACG [G6A A45U] | 0.942
15 | GUUCCGUUGGCGUAAUGGUAACGCGUCUCCCUCCUAAGGAGAAGAAUGCGGGUUCGAUUCCCGUACGGAACG [C46A G58U] | 0.907
16 | GUUCCGUUGGCGUAAUGGCAACGCGUCUCCCUCCUAAGGAGAAGCCUGCGGGUUCGAGUCCCGUACGCAACG [U19C A45C G68C] | ≤ 0.5
17 | GUUCCGUUGGCGUAAUGGUAACGCGUAUCCCUCCUAAGGCGAAGUCUGCGGGUUCGUGUCCCGUACGGAUCG [C27A A40C A45U A57U A70U] | 0.588
18 | GUUCCGUUAGCGUAAUGGUAACGCGUCUCCCUCCUAAGCAGACGACUGCGGGUUCGCGUCCCGUACGGAACG [G9A G39C A43C A57C] | ≤ 0.5
19 | GUUCAGUUGGGGUAAUGGUAACGCGUCUCCCUCCUAAGGAGUAGACUGCGGGAUCGAGUCCCGUACGGAACG [C5A C11G A42U U53A] | ≤ 0.5

Row | Variant | yeast fitness
20 | GUUCCGUUGGCGUAAUGGUUACGCGUCUCCCUCCUAAGAAGAAGACUGCGCGUUGGAGUCCCGUACGGAACG [A20U G39A G51C C55G] | ≤ 0.5
21 | GUUCCGUUGGCGUAAUGGUAACGCGUCUCUCUCCUAAGGAGAAGACUGCGGGUUUGAGUCCCGUAUGGAACG [C30U C55U C66U] | 0.531
22 | GUUCCGUUGGUGUAAUGGUAACGCGUCUCCCUCCUUCGGAGUAGACUGCGGGUUCGAGUCCCCUACGGAACG [C11U A36U A37C A42U G63C] | ≤ 0.5
23 | GUUCCGUUGGCGUAAUGGUAACGCGUCUCCCUCCUAAGGAGAUGACUGCGGGUUCGAGUCCCGUACGGAACG [A43U] | 0.988
24 | GUUCCGUUGGCGUAAUGGUAACACGUCUCCCUCCUAAGGUGAAGACUGUGGGUUCGAGUACCAUACGGAACG [G23A A40U C49U C60A G63A] | ≤ 0.5
25 | GUUGCGUUGGCGUAAUGGUAACGCGUCUCCGUCCUAAGGGGAAGACUGCGGGUUCGAGUCCAGUACGGAACG [C4G C31G A40G C62A] | ≤ 0.5
26 | GUUCCGUUGGCGUAAUGGUAACGCGUCUCCCUCCUAAGGAGAAGACUACGGGUUCGAGUCACGUACGGAACG [G48A C61A] | 0.682
27 | GUUCCGUUGGCGUAAUGGUAACGCGUCUCCCUCCUAAGGAGAAGACUACGGCUCCGAGUCCCGUAUGGAACG [G48A G52C U54C C66U] | ≤ 0.5
28 | GUUCCGUUGGCGUAAUGGUAACGCAUCUCCCUCCUAAGGAGAAGACUGCGGGUUCGAGUCCGGUACGGAACG [G25A C62G] | 0.855
29 | GAUCCGUUGGCGUAAUGGUAGCGCGUCUCCCUCCUAAGGAGAACACUGCGGGUUCGAGGCUCGUACGGAACG [U2A A21G G44C U59G C61U] | ≤ 0.5
30 | GUUCCGUAGGCGUAAUGGUAACGCGUCUGCCUCCUAAGGAGAAGACUGCGGGUUCGAGUUCCGUACAGUACG [U8A C29G C60U G67A A69U] | ≤ 0.5
31 | GUUCCCUUGGCGUAAUGGUAACGCGUCUCCCUCCUAAGGAGAAGAGUGCGGGUUCGAGUCCUAUAUGGAACG [G6C C46G C62U G63A C66U] | ≤ 0.5
32 | GUUCCGUUGGCGUAAUGGUAACGCGUCUCCCUCCUCAGGAGAAGACUGCGGGUUUGAGUCCCGUACGCAGCG [A36C C55U G68C A70G] | ≤ 0.5
33 | GUUCGGUUGGCGUAAUGGUAACACGUCUCCCUCCUAAGGAGAAGACUGCGGGUUCGAGUCCCGUACGGAACG [C5G G23A] | 0.668
34 | GUUCCGCUGGCGUAAUGGUAACGCGUCUCCCCCCUAAGGAGAAGACUGCGGGCUCGAGUCCCGUACGGAACG [U7C U32C U53C] | 0.536
35 | GUUCCGUUGGCGUAAUGGUAACGCGUCUCCCUCCUAAGGAGAAGACUGCGGGUUCGGGUCUCGUACGGAACG [A57G C61U] | 0.699
36 | GUUUCGUUGACGUAAUGGUAACGCGUCUCCCUCCUUAGGAGAAGACUGCGGGUUCGAGUCCCGUACGGAACG [C4U G10A A36U] | ≤ 0.5
37 | GUUCCGUUGGCGUAAUGGUAACGGGUCUCCCUUCUAAGGAGAAGACUGGGGGUUCGUGUCGCGUACGGAACG [C24G C33U C49G A57U C61G] | ≤ 0.5
38 | GUUCCGUUGGCGCAAUGAUAACGCGUCUCCCUCCUAAGGAGAAGACUGCGGGUUCGAGUCCCGUAGGGAACG [U13C G18A C66G] | 0.662
